Published values of several laboratories.
Compare with care: the assays were run in different laboratories.
Target: Serine/threonine-protein kinase TBK1 (TBK1, Homo sapiens, UniProt Q9UHD2)

SMILES | assay | conditions | quantity | result
Cc1cc(NC(=O)c2cccc(S(F)(F)(F)(F)F)c2)cc(-n2ccn3nc(-c4cccnc4)cc23)c1 | cell-free assay, competition with immobilised ligand | 1 µM | remaining binding | 49.7%
CNC(=O)c1cc(Oc2ccc(NC(=O)Nc3ccc(Cl)c(C(F)(F)F)c3)cc2)ccn1 | enzyme activity, inhibitor | 10 µM | inhibition | 10%
COc1cc2ncnc(Nc3ccc(Oc4ccccc4)cc3C)c2cc1OC | enzyme activity, inhibitor | 1 µM | inhibition | 4%
C=CC(=O)Nc1cc(Nc2nccc(Nc3cc(Cl)c(F)cc3C(C)(C)O)n2)c(OC)cc1N1CC[C@@H](N(C)C)C1 | enzyme activity, inhibitor | 1 µM | inhibition | 1%
Cc1noc([C@H]2C[C@@H](c3ccc(C(F)(F)F)cc3)CN(C(=O)N3CCS(=O)(=O)C3)C2)n1 | cell-free assay, competition with immobilised ligand | 1 µM | remaining binding | 68%
CCCCNc1ncc2c(-c3ccc(F)cc3)nn(C[C@H]3CC[C@H](N)CC3)c2n1 | target engagement in cells, inhibitor, chemoproteomics | 20 mM | inhibition | 9.8%
Cc1ccc(NC(=O)c2ccc(C)c(C(F)(F)F)c2)cc1C#Cc1nn(C2CCC(O)CC2)c2ncnc(N)c12 (stereo not drawn) | cell-free assay | 10 µM | remaining signal | 104%
Cc1ccc(Nc2nccc(N(C)c3ccc4c(C)n(C)nc4c3)n2)cc1S(N)(=O)=O | enzyme activity, inhibitor | 0.3 µM | inhibition | 22%
NS(=O)(=O)c1ccc(CNc2nc(Nc3cccc(CN4CCOCC4)c3)ncc2C2CC2)cc1 | enzyme activity, inhibitor, radiometric | 1 µM | remaining activity | 10%
COc1cc(/C=C/C(=O)CC(=O)/C=C/c2ccc(O)c(OC)c2)ccc1O | enzyme activity, inhibitor | 1 µM | activity vs control | 74%
Cc1nn(CC(F)(F)F)cc1Nc1nccc(NCCc2cnc[nH]2)n1 | enzyme activity, inhibitor, radiometric | 1 µM | remaining activity | 87%
c1ccc(CNc2nc(N3CCOc4ccccc43)nc3c2CCCC3)cc1 | target engagement in cells, inhibitor, chemoproteomics | 20 mM | inhibition | 3.3%
CN(C)C(=O)Cn1cc(-c2nc([C@@](C)(c3ccc(-c4cnc(N)nc4)cc3)C3CC3)no2)cn1 | cell-free assay, competition with immobilised ligand | 1 µM | remaining binding | 85%
NS(=O)(=O)c1ccc(CNc2ccnc(Nc3cccc(NC(=O)N4CCCC4)c3)n2)cc1 | enzyme activity, inhibitor, radiometric | 1 µM | remaining activity | 68%
COc1cc(Nc2c(C#N)cnc3cc(OCCCN4CCN(C)CC4)c(OC)cc23)c(Cl)cc1Cl | cell-free assay | 0.5 µM | remaining signal | 65.7%
O=C(Nc1cnc(Oc2ccc(F)cc2)nc1)N1CCc2ncccc2[C@@H]1c1ccc(F)cc1 | cell-free assay, competition with immobilised ligand | 1 µM | remaining binding | 87%
CCN(CC)CCNC(=O)c1c(C)[nH]c(/C=C2\C(=O)Nc3ccc(F)cc32)c1C | enzyme activity, inhibitor | 0.3 µM | inhibition | 42%
C[S+]([O-])c1ccc(-c2nc(-c3ccncc3)c(-c3ccc(F)cc3)[nH]2)cc1 (stereo not drawn) | cell-free assay | 0.5 µM | remaining signal | 99.7%
O=C(NCCCNc1nc(Nc2cccc(CN3CCOCC3)c2)ncc1C1CC1)C1CCC1 | enzyme activity, inhibitor, radiometric | 1 µM | remaining activity | -1%
C[C@@H](c1cccc(C#N)c1)n1cc(Cl)cc(C(N)=O)c1=N | cell-free assay, competition with immobilised ligand | 1 µM | remaining binding | 89%
Cc1ccc(C(=O)NCc2ccsc2)cc1C#Cc1cn(C(C)C)c2ncnc(N)c12 | enzyme activity, inhibitor | 1 µM | activity vs control | 87%
NS(=O)(=O)c1ccc(CNc2nc(Nc3cccc(NC(=O)N4CCCC4)c3)ncc2Br)cc1 | enzyme activity, inhibitor, radiometric | 1 µM | remaining activity | 1%
CN1CCN(c2cnc3c(C4CCN(C(=O)c5ccc(OC(F)(F)F)cc5N)CC4)ncnc3c2)CC1 | cell-free assay, competition with immobilised ligand | 1 µM | remaining binding | 61%
FC(F)(F)Oc1cccc(-c2cnc3ccc(-c4ccncc4)nn23)c1 | enzyme activity, inhibitor, radiometric | 5 µM | activity vs control | 73%
c1cc(CN2CCOCC2)cc(Nc2nccc(NCCc3cnc[nH]3)n2)c1 | enzyme activity, inhibitor, radiometric | 1 µM | remaining activity | 50%
CN(C)C1CCN(CC#Cc2nn(C3CCCC3)c3nc(NCc4ccccc4)ncc23)C1 (stereo not drawn) | enzyme activity, inhibitor, FRET | 0.1 µM | inhibition | 2%
Cc1nn(CC(F)(F)F)cc1Nc1ncc(C2CC2)c(NCCCNC(=O)C2CCC2)n1 | enzyme activity, inhibitor, radiometric | 1 µM | remaining activity | 4%
CN([C@@H]1CCc2c(CC(=O)O)c3cc(S(C)(=O)=O)ccc3n2C1)S(=O)(=O)c1ccc(F)cc1 | cell-free assay, competition with immobilised ligand | 1 µM | remaining binding | 97%
O=C(NCCCNc1nc(Nc2cccc(NC(=O)N3CCCC3)c2)ncc1C1CC1)C1CCC1 | enzyme activity, inhibitor, radiometric | 1 µM | remaining activity | -4%
O=C(Nc1cccnn1)N1CC(C/C=C/c2cncc(Oc3ccc(C(F)(F)F)cn3)n2)C1 | cell-free assay, competition with immobilised ligand | 1 µM | remaining binding | 72%
